NR2E3 ag-1 – human photoreceptor-specific nuclear receptor agonism | hit rate 0.35% among 360,000 | CHO-S Gal4-NCOR/VP16-NR2E3 two-hybrid, luciferase | AID 602229 | inhibition of corepressor binding, % at 3.98 µM;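 active means inhibition above the mean of all tested compounds plus 3 SD, cut at about 70% in these data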;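 further: higher means lower luciferase signal from less NR2E3 corepressor binding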
DAX1 inh-1 – DAX1 (NR0B1) inhibition, primary screen; HEK293T StAR-luciferase reporter, SF-1/DAX-1 repression relief; hit rate 1.1% among 370,000; AID 652010; inhibition, % at 6.8 µM;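 active means inhibition above the mean over all tested compounds plus 3 SD, cut at about 3.6% in these data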;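 further: higher inhibition means more luminescence from relief of DAX-1 repression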
SMARCA2 activ – SMARCA2 function activation, primary screen; MG213 cells, MMTV-luciferase reporter, dexamethasone, overnight; activation, % at 9.1 µM; hit rate 1% among 370,000; in the data active means activation above about 7.8%
NR2E3 ag-2 – NR2E3 (human) agonism; Q9Y5X4; GST-NR2E3/biotin-RetCOR TR-FRET, 1536-well; inhibition of corepressor binding, % at 4.78 µM; hit rate 0.12% among 320,000;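 active means percent inhibition above the cutoff of mean plus 3 SD of all tested compounds, set per screening campaign, cut at about 20% in these data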
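Test system: GST-NR2E3 and biotin-RetCOR proteins | Quantity: 1.35 nM GST-tagged NR2E3 final | Medium: Tris pH 7.5 | Also added: 7 nM biotin-RetCOR | Dosing: Compound at 4.8 µM, single dose | Timing: 5 h at 4 °C | Detection: Time-resolved FRET | Read-out basis: Percent inhibition | Benchmarks: Biotin wells as high control, 0.6% DMSO wells as low control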
DAX1 inh-2 – inhibitors of human orphan nuclear receptor DAX1 (NR0B1); HEK293 Gal4-DAX1 luciferase reporter, luminescence; inhibition, % at 6.75 µM; hit rate 0.99% among 340,000;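 active means inhibition above the mean over all tested compounds plus 3 SD, cut at about 4.2% in these data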;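 further: inhibition shows as a rise in luminescence from relieved DAX1 repression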
Target sequence (P51843 207-470 limits assumed): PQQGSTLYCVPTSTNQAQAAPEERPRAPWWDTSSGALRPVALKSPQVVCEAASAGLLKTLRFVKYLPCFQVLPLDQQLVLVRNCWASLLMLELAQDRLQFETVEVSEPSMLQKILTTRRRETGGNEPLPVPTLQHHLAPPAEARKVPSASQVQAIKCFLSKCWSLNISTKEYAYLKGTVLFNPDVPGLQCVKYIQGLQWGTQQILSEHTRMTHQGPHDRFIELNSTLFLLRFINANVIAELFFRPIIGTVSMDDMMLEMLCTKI
GASC-1 inh – blocks human GASC-1 demethylase activity. GST-JMJD2C(1-420) H3K9me3 demethylation, DELFIA europium. inhibition, % at 2.35 µM. hit rate 0.069% among 330,000. AID 2099;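 active means more than half of a compound's replicate wells show inhibition beyond 50%, single wells judged on their own value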;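 further: signal counts dimethyl H3K9 product captured on neutravidin plate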
Target sequence (Q9H3R0 1-420 limits assumed): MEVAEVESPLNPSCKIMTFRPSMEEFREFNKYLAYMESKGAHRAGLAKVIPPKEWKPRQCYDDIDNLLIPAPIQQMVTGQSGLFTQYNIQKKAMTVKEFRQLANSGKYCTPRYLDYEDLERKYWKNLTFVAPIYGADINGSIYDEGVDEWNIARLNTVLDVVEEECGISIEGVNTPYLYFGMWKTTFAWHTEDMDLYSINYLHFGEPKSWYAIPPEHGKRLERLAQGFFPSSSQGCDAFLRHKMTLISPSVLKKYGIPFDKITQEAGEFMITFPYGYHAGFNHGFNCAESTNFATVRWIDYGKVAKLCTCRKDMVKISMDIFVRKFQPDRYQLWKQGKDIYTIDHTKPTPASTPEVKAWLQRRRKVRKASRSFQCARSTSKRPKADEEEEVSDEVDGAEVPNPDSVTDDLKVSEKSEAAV
SMARCA2 act conf – confirmation of SMARCA2 (BRM) function activators; shares compounds with SMARCA2 activ; MG213 cells, MMTV-luciferase with dexamethasone, luminescence, overnight; MG213 cells expressing E1A, Rb sequestered; DMSO wells 0%, reference activator 100%; activation, % at 9.1 µM; hit rate 30% among 3,500;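 active means activation above its plate's cutoff, the mean activation of tested wells plus 3 SD, cut at about 7.9% in these data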
GAL4-VP16 Luc – activates GAL4-VP16 luciferase, flagging SMARCA2 activator hits; hit rate 41% among 3,500; HEK293 GAL4-VP16 pG5luc reporter, luciferase luminescence; scaled: DMSO wells 0%, SAHA wells 100%; activation, % at 9.1 µM; AID 686939; shares compounds with SMARCA2 activ;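 active means activation above the solvent-only control well mean plus 3 SD, averaged across control plates, cut at about 5.2% in these data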
A number is an active result; 0 = inactive; - = no result given. A selection: hits, their analogues and other compounds. The true share with any hit is near 3.2%.

SMILES | NR2E3 ag-1 | DAX1 inh-1 | SMARCA2 activ | NR2E3 ag-2 | DAX1 inh-2 | GASC-1 inh | SMARCA2 act conf | GAL4-VP16 Luc
CCCCCC[C@@H](CCCc1ccccc1OC)CN(CCCC)S(C)(=O)=O | - | 0 | 0 | - | - | - | - | -
CCNC(=O)OCCN1C(=O)CCC12CCC(c1ccc(Cl)cc1)CC2 (stereo not drawn) | - | 0 | 0 | - | - | - | - | -
O=C(N/N=C/C(Br)=C/c1ccccc1)NC1CCCCC1 | 0 | 0 | 0 | 0 | 0 | 0 | - | -
Cc1[nH]ccc2cc3nc4ccccc4c3cc12 | 0 | 0 | 18 | - | 0 | - | 76 | 0
COc1ccc(C(=O)O/N=C(\N)c2cccc(C)c2)cc1OC | 0 | 0 | 0 | 0 | 0 | 0 | - | -
COc1ccc(C(CNC(=O)Cc2cc(OC)c(OC)c(OC)c2)N2CCCC2)cc1 (stereo not drawn) | 0 | 0 | 0 | 0 | 0 | 0 | - | -
Cc1ccccc1CNC(=O)CN(c1ccccc1Cl)S(C)(=O)=O | 0 | 0 | 0 | 0 | 0 | 0 | - | -
O=C(O)c1cccc(Oc2ccccc2[N+](=O)[O-])c1 | 0 | 0 | 12 | 0 | 0 | 0 | 0 | 0
CC(NC(=O)c1ccccc1Cl)C(=O)OCc1cn2cc(Cl)ccc2n1 (stereo not drawn) | 0 | 0 | 0 | - | 0 | 0 | - | -
CCC(Sc1nc2ccccc2c(=O)n1CC1CCCO1)C(=O)NCc1cccnc1 (stereo not drawn) | 0 | 0 | 8.3 | 0 | 0 | 0 | 0 | 0
Cc1csc(NC(=O)CN2C(=O)c3ccccc3C2=O)c1C(N)=O | 0 | 0 | 9.1 | 0 | - | 0 | 0 | 0
O=c1oc(-c2ccc(O)c(O)c2)cc2cccc(O)c12 | 0 | 0 | 8.5 | - | 0 | - | 8.1 | 13.0
Cc1ccccc1C(=O)NC1CCCCN(C(C)C)C1=O (stereo not drawn) | - | 0 | 0 | - | - | - | - | -
C/C(=N\Nc1cccc([N+](=O)[O-])c1)c1ccccc1O | 0 | 0 | 12 | 0 | 0 | 0 | 0 | 0
Cc1ccc(C(=O)Nc2cc(Cl)ccc2OC(=O)c2ccc(C)cc2)cc1 | - | 0 | 8.0 | 0 | - | 0 | 0 | 10
CCC(Sc1nc2ccccc2c(=O)n1CCN1CCOCC1)C(=O)NCc1cccnc1 (stereo not drawn) | 0 | 0 | 0 | 0 | 0 | 0 | - | -
CC1(C)CC(=O)CC2(C1)NCC(c1ccccc1)c1c2[nH]c2ccccc12 (stereo not drawn) | 0 | 0 | 8.7 | 0 | 0 | 0 | 0 | 0
Cc1ccc(C(=O)/C=C2\NCCNC2=O)cc1 | 0 | 3.8 | 12 | 0 | 0 | 0 | 12 | 15
COC(=O)[C@]12C[C@H](CC(=O)NCCC(C)C)C(=O)N(Cc3ccco3)C1=C[C@H](C(C)C)O[C@@H]2C1CC1 | - | 0 | 0 | - | - | - | - | -
Cc1ccc(Cc2c(-c3ccccc3)nc3cc(C)ccn23)cc1 | 0 | 0 | 0 | - | 0 | - | - | -
Cc1cc(C)cc(OC[C@@H](O)CN2CCC(C(O)(c3ccccc3)c3ccccc3)CC2)c1 | - | 0 | 0 | - | - | - | - | -
O=C(N/N=C1/CC2C=CCC12)c1ccco1 (stereo not drawn) | 0 | 0 | 8.9 | 0 | 0 | 0 | 0 | 0
O=c1oc(-c2ccc(Br)o2)nc2ccccc12 | 0 | 0 | 14 | 0 | 0 | 0 | 0 | 0
CCCCNC(=O)c1cc2c(=O)n3cccc(C)c3nc2n(Cc2ccncc2)c1=N | 0 | 0 | 9.7 | 0 | 0 | 0 | 13 | 0
O=C(Nc1ccc(NC(=O)c2ccco2)nc1)c1cccnc1 | 0 | 0 | 8.7 | 0 | 0 | 0 | 9.1 | 12
SMILES | NR2E3 ag-1 | DAX1 inh-1 | SMARCA2 activ | NR2E3 ag-2 | DAX1 inh-2 | GASC-1 inh | SMARCA2 act conf | GAL4-VP16 Luc
COC(=O)[C@]12C[C@H](CC(=O)NCCCCc3ccccc3)C(=O)N(Cc3cccc4ccccc34)C1=C[C@H](C(C)(C)C)O[C@@H]2C | - | 0 | 0 | - | - | - | - | -
COC(=O)C[C@H]1CC[C@H]2[C@H](COc3ccc(NC(=O)c4cccs4)cc3C(=O)N2C)O1 | - | 0 | 0 | - | - | - | - | -
COCc1cccc(-c2cc(C(=O)OC)c3n(c2=O)CCC3)c1 | - | 0 | 0 | - | - | - | - | -
CCOC(=O)C1CCCN(c2c(NCCN3CCCCC3CC)c(=O)c2=O)C1 (stereo not drawn) | 0 | 0 | 0 | 0 | 0 | 0 | - | -
COc1cccc(OC)c1C(=O)Nc1nc2ccc(S(C)(=O)=O)cc2s1 | 0 | 0 | 0 | 0 | 0 | 0 | - | -
Cc1ccc(NC(=S)NCc2cccs2)c(C)c1 | 0 | 0 | 10.2 | 0 | 0 | 0 | 0 | 0
C=CCc1cc(Cl)ccc1OCCNCCCOC | 0 | 0 | 11 | 0 | 7.1 | 0 | 0 | 0
Cc1ccc2c(c1)sc[n+]2Cc1ccccc1 | 0 | 0 | 10 | 0 | 0 | 0 | 0 | 7.8
CN1CCCN(C(=O)CN2C(=O)CC(C)(C)S(=O)(=O)c3ccccc32)CC1 | - | 0 | 0 | - | - | - | - | -
N#CC1(c2ccc(NC(=O)c3ccccc3F)cc2)CCCC1 | 0 | 0 | 9.5 | 0 | 0 | 0 | 9.3 | 8.6
Cc1cc(C(=O)COC(=O)c2ccc([N+](=O)[O-])o2)c(C)n1CC1CCCO1 (stereo not drawn) | 0 | 0 | 8.5 | 0 | 0 | 0 | 0 | 0
Cn1cc(-c2nnc(-c3ccccc3)o2)c2ccccc21 | 0 | 0 | 13.1 | 0 | 0 | 0 | 0 | 7.2
Cn1c(CN2CCOCC2)nnc1SCc1ccccc1 | 0 | 0 | 0 | 0 | 0 | 0 | - | -
O=C(NC(=S)Nc1ccc(Br)cn1)c1cccnc1 | 0 | 0 | 8.3 | 0 | 0 | 0 | 9.8 | 0
CC(C)(C)C(=O)Nc1nnc(SCC(=O)Nc2ccc3c(c2)OCO3)s1 | 0 | 0 | 13 | 0 | 0 | 0 | 0 | 0
Cc1ccc(Cn2nnc3c2-c2cc(F)ccc2S(=O)(=O)N(C(C)(C)C)C3)cc1 | - | 0 | 0 | - | - | - | - | -
CC(O)CNc1nc2c(c(=O)n(Cc3ccccc3)c(=O)n2C)n1C (stereo not drawn) | 0 | 0 | 9.7 | 0 | 0 | 0 | 0 | 0
O=C(COC(=O)c1nc(Cl)c(Cl)c(Cl)c1Cl)NCc1ccccc1 | 0 | 0 | 21 | 0 | 0 | - | 53 | 0
Cc1nc2cc(NC(=O)Nc3ccc(Br)cc3)ccc2o1 | 0 | 0 | 0 | 0 | 0 | 0 | - | -
COc1cccc(CNC(=O)CN2CCCc3ccccc32)c1OC | - | 0 | 0 | - | - | - | - | -
CC(=O)c1cccc(-c2ccnc3c2CC(C(=O)NCc2ccc(N4CCN(C)CC4)cc2)O3)c1 (stereo not drawn) | 0 | 0 | 8.7 | - | - | - | 0 | 0
CCNC(=S)NNC(=O)c1cnccn1 | - | 0 | 0 | - | - | - | - | -
COCCNC(=S)N(C)[C@H]1C[C@H]2c3[nH]c4c(-c5cccc(C)c5)cccc4c3CCN2C[C@H]1[C@H](C)O | - | 0 | 0 | - | - | - | - | -
CC(C)C(=O)Nc1cc(S(=O)(=O)Nc2ccc(Cl)cc2)ccc1Cl | 0 | 0 | 0 | 0 | 0 | 0 | - | -

Bioassay records as filed in PubChem BioAssay.
